ChEMBL document CHEMBL4014336 (J Med Chem, 2017)

Key:
[1] = test system: Mus musculus; test: In vivo inhibition of 11beta-HSD1 in po dosed non-fasting diet-induced obese mouse assessed as decrease in corticosterone excursion in plasma pretreated for 60 mins followed by DHC administration measured up to 120 mins by enzyme immunosorbent assay; format: functional
In short: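 Nonfasting diet-induced obese male mice, groups of n = 6 matched for body weight; tail bleed at −60 min, then oral vehicle (0.5% Methocel, 0.1% Tween 80 in water) or drug. At 60 min, bleed and oral DHC 10 mg/kg. Bleeds at 30, 60 and 120 min post-DHC. Plasma corticosterone measured by enzyme immunosorbent assay; drug levels in terminal bleed.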

[2] = Metabolic stability in human liver microsomes assessed as UGT-mediated glucuronidation of compound by measuring half life in presence of UDPGA; format: ADME
In short: (§1)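 Liver microsomal glucuronidation incubations in the presence of UDPGA; parent half-life determined.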

[3] = Metabolic stability in mouse liver microsomes assessed as UGT-mediated glucuronidation of compound by measuring half life in presence of UDPGA; format: ADME; in short: as §1
[4] = test system: Liver; test: Metabolic stability in human liver microsomes assessed as parent compound remaining after 10 mins; format: ADME, microsome; details: microsomes, 10 min
In short: (§2)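 Parent compound remaining after a 10 min incubation with human, mouse or rat liver microsomes.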

[5] = test system: Liver; test: Metabolic stability in mouse liver microsomes assessed as parent compound remaining after 10 mins; format: ADME, microsome; details: microsomes, 10 min; in short: as §2
[6] = test system: Liver; test: Metabolic stability in rat liver microsomes assessed as parent compound remaining after 10 mins; format: ADME, microsome; details: microsomes, 10 min; in short: as §2
[7] = Inhibition of cynomolgus monkey 11beta-HSD2; set-up: species or system Macaca fascicularis
[8] = molecular target: 11-beta-hydroxysteroid dehydrogenase type 2 (Rattus norvegicus, UniProt P50233); test: Inhibition of rat 11beta-HSD2
11-beta-hydroxysteroid dehydrogenase type 2, sequence (P50233 whole entry): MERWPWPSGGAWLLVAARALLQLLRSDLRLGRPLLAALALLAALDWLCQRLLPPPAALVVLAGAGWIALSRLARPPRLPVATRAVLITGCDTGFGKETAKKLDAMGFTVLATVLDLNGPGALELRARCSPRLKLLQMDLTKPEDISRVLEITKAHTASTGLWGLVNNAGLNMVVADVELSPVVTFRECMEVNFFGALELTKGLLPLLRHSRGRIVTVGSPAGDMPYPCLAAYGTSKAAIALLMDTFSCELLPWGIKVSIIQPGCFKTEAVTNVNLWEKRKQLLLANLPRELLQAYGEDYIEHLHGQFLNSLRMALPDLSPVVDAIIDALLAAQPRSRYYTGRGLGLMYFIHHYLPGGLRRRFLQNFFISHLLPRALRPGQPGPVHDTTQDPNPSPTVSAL

[9] = molecular target: 11-beta-hydroxysteroid dehydrogenase 1 (Rattus norvegicus, UniProt P16232); test: Inhibition of rat 11beta-HSD1
11-beta-hydroxysteroid dehydrogenase 1, sequence (P16232 whole entry): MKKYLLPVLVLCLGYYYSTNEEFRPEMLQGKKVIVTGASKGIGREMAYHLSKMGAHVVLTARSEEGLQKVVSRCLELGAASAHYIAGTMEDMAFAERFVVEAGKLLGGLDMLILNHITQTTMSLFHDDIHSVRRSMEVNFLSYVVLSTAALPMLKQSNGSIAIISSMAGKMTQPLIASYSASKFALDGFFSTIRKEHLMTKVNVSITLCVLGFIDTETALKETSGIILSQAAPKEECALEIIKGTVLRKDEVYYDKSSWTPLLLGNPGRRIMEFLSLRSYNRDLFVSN

[10] = test system: Rattus norvegicus; test: Toxicity in rat assessed as hypokalemia at 300 mg/kg for 2 weeks; format: organism-based; details: in vivo, 336 h
In short: (§3)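 Exploratory rat toxicology study lasting 2 weeks, with 300 mg/kg as the highest dose given. The study assessed hypokalemia, plasma volume expansion, hypertension and renal toxicity.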

[11] = test system: Rattus norvegicus; test: Toxicity in rat assessed as plasma volume expansion at 300 mg/kg for 2 weeks; format: organism-based; details: in vivo, 336 h; in short: as §3
[12] = test system: Rattus norvegicus; test: Toxicity in rat assessed as hypertension at 300 mg/kg for 2 weeks; format: organism-based; details: in vivo, 336 h; in short: as §3
[13] = test system: Rattus norvegicus; test: Renal toxicity in rat at 300 mg/kg for 2 weeks; format: organism-based; details: in vivo, 336 h; in short: as §3
[14] = molecular target: Cytochrome P450 2B6 (Homo sapiens, UniProt P20813); test: Inhibition of CYP2B6 (unknown origin); format: ADME
Cytochrome P450 2B6, sequence (P20813 whole entry): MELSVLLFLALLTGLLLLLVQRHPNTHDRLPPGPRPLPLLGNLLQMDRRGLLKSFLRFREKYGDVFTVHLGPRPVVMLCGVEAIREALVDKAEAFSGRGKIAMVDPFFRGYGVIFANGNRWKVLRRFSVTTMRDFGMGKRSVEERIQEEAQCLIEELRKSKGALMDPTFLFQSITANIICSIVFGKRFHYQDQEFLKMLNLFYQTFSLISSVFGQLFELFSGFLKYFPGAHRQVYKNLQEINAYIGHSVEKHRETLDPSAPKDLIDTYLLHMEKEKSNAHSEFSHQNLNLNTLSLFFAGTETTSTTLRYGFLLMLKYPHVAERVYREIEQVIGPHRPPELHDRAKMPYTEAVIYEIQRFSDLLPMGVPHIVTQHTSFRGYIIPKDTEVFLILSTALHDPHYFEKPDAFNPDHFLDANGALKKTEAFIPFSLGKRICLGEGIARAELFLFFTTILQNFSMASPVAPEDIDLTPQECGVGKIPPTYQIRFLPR

[15] = molecular target: Cytochrome P450 2C8 (Homo sapiens, UniProt P10632); test: Inhibition of CYP2C8 (unknown origin); format: ADME
Cytochrome P450 2C8, sequence (P10632 whole entry): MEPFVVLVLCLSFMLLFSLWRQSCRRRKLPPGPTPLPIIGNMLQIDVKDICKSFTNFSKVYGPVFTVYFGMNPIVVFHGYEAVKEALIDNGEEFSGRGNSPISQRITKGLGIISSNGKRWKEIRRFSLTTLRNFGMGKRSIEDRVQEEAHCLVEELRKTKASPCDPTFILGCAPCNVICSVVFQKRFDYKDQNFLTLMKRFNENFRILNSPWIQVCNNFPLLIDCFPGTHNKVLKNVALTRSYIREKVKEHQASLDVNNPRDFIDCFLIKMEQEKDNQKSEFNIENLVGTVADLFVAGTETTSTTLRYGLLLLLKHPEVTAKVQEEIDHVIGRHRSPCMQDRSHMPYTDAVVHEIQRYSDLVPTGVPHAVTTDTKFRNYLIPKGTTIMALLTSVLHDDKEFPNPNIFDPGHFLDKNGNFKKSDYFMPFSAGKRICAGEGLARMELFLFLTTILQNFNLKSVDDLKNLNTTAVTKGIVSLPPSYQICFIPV

[16] = molecular target: Cytochrome P450 2C9 (Homo sapiens, UniProt P11712); test: Inhibition of CYP2C9 (unknown origin); format: ADME
Cytochrome P450 2C9, sequence (P11712 whole entry): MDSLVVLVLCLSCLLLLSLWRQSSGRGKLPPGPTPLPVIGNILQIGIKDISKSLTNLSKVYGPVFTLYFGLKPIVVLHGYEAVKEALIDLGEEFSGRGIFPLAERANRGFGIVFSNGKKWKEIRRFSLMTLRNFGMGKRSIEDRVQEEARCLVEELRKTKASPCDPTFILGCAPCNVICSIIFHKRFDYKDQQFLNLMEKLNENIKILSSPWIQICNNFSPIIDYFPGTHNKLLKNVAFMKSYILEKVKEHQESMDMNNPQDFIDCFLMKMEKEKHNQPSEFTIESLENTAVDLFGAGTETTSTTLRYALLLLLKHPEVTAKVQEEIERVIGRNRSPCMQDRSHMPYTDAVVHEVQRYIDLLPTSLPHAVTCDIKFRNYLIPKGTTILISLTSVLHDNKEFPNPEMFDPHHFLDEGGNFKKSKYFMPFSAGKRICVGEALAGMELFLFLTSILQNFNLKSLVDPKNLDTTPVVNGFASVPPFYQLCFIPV

[17] = molecular target: Cytochrome P450 2C19 (Homo sapiens, UniProt P33261); test: Inhibition of CYP2C19 (unknown origin); format: ADME
Cytochrome P450 2C19, sequence (P33261 whole entry): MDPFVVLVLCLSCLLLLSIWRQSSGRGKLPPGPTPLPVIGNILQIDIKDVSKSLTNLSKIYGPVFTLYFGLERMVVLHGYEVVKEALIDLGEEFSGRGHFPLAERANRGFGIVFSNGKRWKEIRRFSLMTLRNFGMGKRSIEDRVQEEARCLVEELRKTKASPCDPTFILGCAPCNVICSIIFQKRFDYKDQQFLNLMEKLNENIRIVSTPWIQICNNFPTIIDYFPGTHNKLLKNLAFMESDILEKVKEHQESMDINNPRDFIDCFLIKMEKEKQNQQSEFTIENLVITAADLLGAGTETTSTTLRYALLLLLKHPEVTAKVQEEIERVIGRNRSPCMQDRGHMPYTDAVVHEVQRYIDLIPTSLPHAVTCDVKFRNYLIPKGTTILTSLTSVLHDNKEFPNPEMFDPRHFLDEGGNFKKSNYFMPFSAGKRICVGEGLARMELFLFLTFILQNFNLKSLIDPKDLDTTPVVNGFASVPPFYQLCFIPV

[18] = molecular target: Cytochrome P450 2D6 (Homo sapiens, UniProt P10635); test: Inhibition of CYP2D6 (unknown origin); format: ADME
Cytochrome P450 2D6, sequence (P10635 whole entry): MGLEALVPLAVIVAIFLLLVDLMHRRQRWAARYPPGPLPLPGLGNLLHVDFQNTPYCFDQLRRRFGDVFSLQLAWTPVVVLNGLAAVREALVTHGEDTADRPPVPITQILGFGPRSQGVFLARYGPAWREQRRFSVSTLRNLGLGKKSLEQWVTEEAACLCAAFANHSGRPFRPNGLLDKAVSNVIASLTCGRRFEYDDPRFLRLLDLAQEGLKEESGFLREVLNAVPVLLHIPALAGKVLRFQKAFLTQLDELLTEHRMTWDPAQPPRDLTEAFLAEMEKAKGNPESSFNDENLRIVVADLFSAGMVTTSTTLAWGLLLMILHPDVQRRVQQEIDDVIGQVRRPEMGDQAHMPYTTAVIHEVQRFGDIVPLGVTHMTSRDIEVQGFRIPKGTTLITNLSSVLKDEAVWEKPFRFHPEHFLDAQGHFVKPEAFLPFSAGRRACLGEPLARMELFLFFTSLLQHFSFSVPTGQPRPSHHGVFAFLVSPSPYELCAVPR

[19] = test system: HepG2; test: Cytotoxicity against human HepG2 cells at 80 uM; format: cell-based; details: hepg2, 80 µM
In short: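 HepG2 cells exposed at 80 μM; cytotoxicity assessed.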

[20] = molecular target: hERG (Homo sapiens, UniProt Q12809); test: Inhibition of human ERG at 30 uM by patch clamp assay relative to control
hERG, sequence (Q12809 whole entry): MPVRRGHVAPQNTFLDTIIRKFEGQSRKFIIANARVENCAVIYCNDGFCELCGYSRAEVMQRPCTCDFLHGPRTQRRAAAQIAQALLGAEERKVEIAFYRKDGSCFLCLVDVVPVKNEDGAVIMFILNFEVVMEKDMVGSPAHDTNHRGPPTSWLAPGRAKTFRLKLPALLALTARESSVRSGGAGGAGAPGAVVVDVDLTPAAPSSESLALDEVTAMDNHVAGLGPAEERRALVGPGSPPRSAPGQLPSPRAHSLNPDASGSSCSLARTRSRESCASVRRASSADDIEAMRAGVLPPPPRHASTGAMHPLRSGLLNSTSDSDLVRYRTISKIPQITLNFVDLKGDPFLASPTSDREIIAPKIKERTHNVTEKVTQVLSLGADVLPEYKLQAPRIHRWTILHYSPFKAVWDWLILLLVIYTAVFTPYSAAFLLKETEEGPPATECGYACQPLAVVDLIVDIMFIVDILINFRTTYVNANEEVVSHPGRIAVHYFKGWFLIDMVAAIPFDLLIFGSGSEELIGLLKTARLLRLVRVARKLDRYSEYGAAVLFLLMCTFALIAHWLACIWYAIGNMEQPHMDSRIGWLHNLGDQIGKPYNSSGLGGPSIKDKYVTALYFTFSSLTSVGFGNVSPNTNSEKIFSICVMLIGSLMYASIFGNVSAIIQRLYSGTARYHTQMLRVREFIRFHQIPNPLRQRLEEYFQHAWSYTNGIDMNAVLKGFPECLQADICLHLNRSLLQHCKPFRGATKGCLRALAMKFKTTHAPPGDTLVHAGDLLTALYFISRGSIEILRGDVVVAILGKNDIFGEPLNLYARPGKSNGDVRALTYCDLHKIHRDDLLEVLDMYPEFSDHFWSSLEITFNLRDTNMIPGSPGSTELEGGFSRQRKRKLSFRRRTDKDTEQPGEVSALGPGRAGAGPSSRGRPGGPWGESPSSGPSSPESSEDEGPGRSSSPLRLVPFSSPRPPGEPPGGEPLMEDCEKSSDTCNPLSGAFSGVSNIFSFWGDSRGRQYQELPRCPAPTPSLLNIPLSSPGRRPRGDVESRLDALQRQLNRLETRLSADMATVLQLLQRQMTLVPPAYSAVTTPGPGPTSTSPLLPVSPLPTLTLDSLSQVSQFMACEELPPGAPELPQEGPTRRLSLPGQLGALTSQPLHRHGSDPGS
In short: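 hERG channel, patch clamp; percent inhibition at 30 μM.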

[21] = Permeability from basolateral to apical side in human Caco2 cells; format: ADME, cell-based; details: Caco-2, read-out: permeability
[22] = Metabolic stability in dog liver microsomes assessed as UGT-mediated glucuronidation of compound by measuring half life in presence of UDPGA; format: ADME, Canis lupus familiaris; in short: as §1
[23] = Metabolic stability in rat liver microsomes assessed as UGT-mediated glucuronidation of compound by measuring half life in presence of UDPGA; format: ADME; in short: as §1
[24] = Total plasma clearance in mouse at 5 mg/kg, iv; format: ADME, organism-based
[25] = AUC (0 to 24 hrs) in mouse at 5 mg/kg, iv; format: ADME, organism-based; set-up: time < 24 hr, dose 5 mg/kg, route intravenous; details: in vivo
[26] = test system: Rattus norvegicus; test: Volume of distribution at steady state in rat at […], iv; format: ADME, organism-based; details: in vivo
[27] = test system: Rattus norvegicus; test: MRT in rat at […], iv; format: ADME, organism-based; details: in vivo
[28] = AUC (0 to 24 hrs) in rat at […], iv; format: ADME, organism-based; set-up: time < 24 hr, dose 7.7 mg/kg, route intravenous; details: in vivo
[29] = Oral bioavailability in rat at 10 mg/kg; format: ADME, organism-based; details: in vivo
[30] = Apparent elimination half life in dog at 1 mg/kg, iv; format: ADME, organism-based, Canis lupus familiaris; details: in vivo, read-out: betat1/2(app) (converted)
[31] = Volume of distribution at steady state in cynomolgus monkey at 1 mg/kg, iv; format: ADME, organism-based, Macaca fascicularis; details: in vivo, read-out: Vdss
[32] = Total plasma clearance in cynomolgus monkey at 1 mg/kg, iv; format: ADME, organism-based, Macaca fascicularis
[33] = MRT in cynomolgus monkey at 1 mg/kg, iv; format: ADME, organism-based, Macaca fascicularis; details: in vivo
[34] = Oral bioavailability in cynomolgus monkey at 3 mg/kg; format: ADME, organism-based, Macaca fascicularis; details: in vivo
[35] = Protein binding in human plasma; format: ADME, cell-free; details: read-out: PPB (converted)
[36] = Protein binding in dog plasma; format: ADME, cell-free, Canis lupus familiaris; details: read-out: PPB (converted)
[37] = Protein binding in cynomolgus monkey plasma; format: ADME, cell-free, Macaca fascicularis; details: read-out: PPB (converted)
[38] = test system: Plasma; test: Drug uptake in po dosed non-fasting diet-induced obese mouse plasma after 3 hrs; format: ADME, organism-based; details: in vivo
In short: (§4)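 Nonfasting diet-induced obese male mice, groups of n = 6 matched for body weight. Tail bleed at −60 min, then oral dosing with vehicle (0.5% Methocel, 0.1% Tween 80 in water) or drug. DHC 10 mg/kg given orally 60 min later. Bleeds at 30, 60 and 120 min after DHC. Plasma corticosterone measured by enzyme immunosorbent assay. Drug levels measured in terminal bleed samples.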

[39] = test system: Mus musculus; test: In vivo inhibition of 11beta-HSD1 in po dosed non-fasting diet-induced obese mouse assessed as plasma concentration required to show decrease in corticosterone excursion pretreated for 60 mins followed by DHC administration measured up to 120 mins by enzyme immunosorbent assay; format: functional, organism-based; in short: as §4
[40] = test system: Cynomolgus monkey; test: In vivo inhibition of 11beta-HSD1 in non-fasting diet-induced obese cynomolgus monkey assessed as decrease in corticosterone excursion in plasma pretreated via oral gavage for 30 mins followed by DHC administration measured up to 60 mins by enzyme immunosorbent assay; format: functional; details: Macaca fascicularis
In short: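 Cynomolgus monkeys given test compound at a predetermined time before the experiment, chosen from its pharmacokinetics. Substrate DHC (rodent substrate, used in place of cortisone) given afterwards. Blood sampled at various times. Design otherwise similar to the mouse DHC challenge.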

[41] = test system: Plasma; test: Drug metabolism in dog plasma assessed as ketone A formation at 1 mg/kg, iv; format: ADME, organism-based, Canis lupus familiaris; details: in vivo
[42] = test system: Cynomolgus monkey; test: Toxicity in cynomolgus monkey assessed as HPA axis activation by measuring DHEAS level at 1 to 10 mg/kg for 7 days; format: organism-based, Macaca fascicularis; details: in vivo, 168 h
[43] = test system: Cynomolgus monkey; test: Toxicity in cynomolgus monkey assessed as HPA axis activation by measuring cortisol level at 1 to 10 mg/kg for 7 days; format: organism-based, Macaca fascicularis; details: in vivo, 168 h
[44] = test system: Plasma; test: Fraction unbound in cynomolgus monkey plasma at 1 mg/kg after 24 hrs; format: ADME, organism-based, Macaca fascicularis; details: in vivo
[45] = in vivo; details: mouse, brain / plasma, iv, 5 mg/kg

O=C(CC1(c2ccccc2)C2CC3CC1CC(C2)C3O)N1CC(O)C1 (stereo in doubt; form 2)
ED50 [1]: 8.6 mg/kg
half-life [2]: > 3.33 h
half-life [3]: > 3.33 h
Stability [4]: 91%
Stability [5]: 80%
Stability [6]: 67%
IC50 [7]: 48 µM
IC50 [8]: 3.5 µM
IC50 [9]: 0.5 µM
Activity [10]: Non-Toxic
Activity [11]: Non-Toxic
Activity [12]: Non-Toxic
Activity [13]: Non-Toxic
IC50 [14]: > 40 µM
IC50 [15]: > 40 µM
IC50 [16]: > 40 µM
IC50 [17]: > 40 µM
IC50 [18]: > 40 µM
Activity [19]: Non-Toxic
inhibition at 30 µM [20]: 10%
Papp B→A [21]: 28.5 ×10⁻⁶ cm/s
half-life [22]: > 3.33 h
half-life [23]: 0.783 h
clearance [24]: 50 mL/min/kg
AUC(0-t) at 24 h [25]: 5 µM·h
Vdss [26]: 0.5 L/kg
MRT [27]: 1.3 h
AUC(0-t) at 24 h [28]: 6 µM·h
bioavailability [29]: 20%
half-life [30]: 7.4 h
Vd [31]: 4.2 L/kg
clearance [32]: 21.2 mL/min/kg
MRT [33]: 3.3 h
bioavailability [34]: 57%
fraction unbound [35]: 0.46
fraction unbound [36]: 0.43
fraction unbound [37]: 0.32
Drug uptake [38]: Dose-dependent effect
EC50 [39]: 0.85 µM
ED50 [40]: 0.12 mg/kg
Drug metabolism [41]: Metabolite_Detected
Activity [42]: Non-Toxic
Activity [43]: Non-Toxic
Cp(f) [44]: 2 nM
Kp [45]: < 0.1
